SMILES strings stand for the structures. The source made the active and inactive calls. The calls are words filed in the database; no cut-off is given here.

In series [1] the target is Serine/threonine-protein kinase PAK 2 (Homo sapiens, UniProt Q13177). The series is described as follows: Inhibition of full length PAK2 (unknown origin) assessed s reduction in substrate phosphorylation using peptide as substrate by FRET based Z-LYTE kinase assay.
The nature of series [2]: Cytotoxicity against human WPMY-1 cells assessed as reduction in cell viability at 1 to 10 uM incubated for 24 hrs by WST-8 assay. To be noted: wpmy-1, 24 h, dose 1-10 µM. It counts as toxicity, cell-based. A general note: Tetrazolium dyes change colour on reduction, which living cells bring about.
In series [3] the test system is WPMY-1. The series is described as follows: Inhibition of actin filament organization in human WPMY-1 cells assessed as reduction in degree of actin polymerization at 1 uM incubated for 24 hrs by FITC-coupled phalloidin staining based laser scanning microscopy. The class given is functional, cell-based. Put shortly:
(§1)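 Serum-starved WPMY-1 cells grown on chamber slides with inhibitor (1–10 µM) or DMSO for 24 h, then stained for F-actin with FITC-labeled phalloidin and imaged by laser scanning confocal microscopy; filament bundles, protrusions and cell shape judged visually against solvent controls; representative images from 5 independent experiments.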

Series [4] can be described thus: Cytotoxicity against human WPMY-1 cells assessed as reduction in cell proliferation at 1 to 10 uM incubated for 24 hrs by EdU incorporation assay. It counts as toxicity, cell-based. More on the design: scale not given: the % may be the effect or the level left. As to conditions: wpmy-1, 24 h, dose 1-10 µM.
The target in series [5] is Serine/threonine-protein kinase PAK 3 (Homo sapiens, UniProt O75914). The series is described as follows: Inhibition of full length PAK3 (unknown origin) assessed s reduction in substrate phosphorylation using peptide as substrate by FRET based Z-LYTE kinase assay.
Sequence of Serine/threonine-protein kinase PAK 3 (O75914 whole entry): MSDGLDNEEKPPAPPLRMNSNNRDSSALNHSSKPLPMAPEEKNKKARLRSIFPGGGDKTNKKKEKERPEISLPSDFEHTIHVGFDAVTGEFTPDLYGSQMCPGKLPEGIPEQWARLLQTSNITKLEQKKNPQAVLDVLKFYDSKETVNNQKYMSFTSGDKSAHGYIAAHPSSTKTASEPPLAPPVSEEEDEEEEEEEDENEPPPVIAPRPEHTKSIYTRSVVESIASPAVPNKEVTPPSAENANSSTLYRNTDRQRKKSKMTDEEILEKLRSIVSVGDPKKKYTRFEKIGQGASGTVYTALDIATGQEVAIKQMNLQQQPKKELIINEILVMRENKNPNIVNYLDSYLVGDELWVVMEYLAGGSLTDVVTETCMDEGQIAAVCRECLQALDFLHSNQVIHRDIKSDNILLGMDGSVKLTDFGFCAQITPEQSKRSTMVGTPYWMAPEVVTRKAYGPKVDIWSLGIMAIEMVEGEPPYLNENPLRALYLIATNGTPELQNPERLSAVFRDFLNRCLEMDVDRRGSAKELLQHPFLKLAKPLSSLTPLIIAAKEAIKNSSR
The species entered for series [6] is Homo sapiens. The series can be described thus: Inhibition of endothelin-1 induced prostate cancer patient derived human Prostate gland strips contraction assessed as reduction in KCl-induced contraction at 10 uM by organ-bath analysis. It counts as functional, tissue-based. Put shortly:
(§2)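 Human prostate strips (6 x 3 x 3 mm) in aerated (95% O2/5% CO2) Krebs-Henseleit, 37°C, pH 7.4, resting tone 4.9 mN after 45 min equilibration; reference contraction to 80 mM KCl, washout, then inhibitor or DMSO added before cumulative noradrenaline, phenylephrine or endothelin concentration-response curves or EFS frequency-response curves; tension expressed as % of KCl contraction.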

Series [7] in a line: Cytotoxicity against human WPMY-1 cells assessed as reduction in cell viability at 1 to 10 uM incubated for 24 to 72 hrs by WST-8 assay. The class given is toxicity, cell-based. To be noted: wpmy-1, 10 µM, TDE = time-dependent effect, dose lower 1 µM, time lower 24 hrs, dose upper 10 µM, time upper 72 hrs.
The test system of series [8] is WPMY-1. The series can be described thus: Inhibition of actin filament organization in human WPMY-1 cells at 1 to 10 uM incubated for 24 hrs by FITC-coupled phalloidin staining based laser scanning microscopy. The class given is functional, cell-based. As to conditions: dose 1-10 µM. Put shortly:
as §1

The species named for series [9] is Homo sapiens. The series is described as follows: Inhibition of electric field stimulation induced prostate cancer patient derived human Prostate gland strips contraction assessed as reduction in KCl-induced contraction at 30 uM at 2 to 32 Hz frequency by organ-bath analysis. The class given is functional, tissue-based. Put shortly:
as §2

Series [10] is described as follows: Inhibition of actin filament organization in human WPMY-1 cells assessed as rounded cell shape without protrusion at 5 to 10 uM incubated for 24 hrs by FITC-coupled phalloidin staining based laser scanning microscopy. It counts as functional. As to conditions: dose 5-10 µM. A digest of the protocol: as §1
The nature of series [11]: Cytotoxicity against human WPMY-1 cells assessed as cell survival rate at 5 to 10 uM incubated for 48 to 72 hrs by WST-8 assay. It counts as toxicity, cell-based. As to conditions: dose lower 5 µM, time lower 48 hrs, dose upper 10 µM, time upper 72 hrs, read-out: Survival. A digest of the protocol:
(§3)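 WPMY-1 human prostate stromal cells kept in RPMI 1640 with 10% FCS and 1% penicillin/streptomycin, 37°C, 5% CO2; switched to FCS-free medium before treatment. Seeded 20,000 cells/well, grown 24 h, then exposed to inhibitor or DMSO (1, 5, 10 µM) for 24, 48 or 72 h with separate controls per period. WST-8 (CCK-8) added, absorbance 450 nm after 2 h at 37°C; 5 independent experiments, means ±SEM.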

The species named for series [12] is Homo sapiens. The series can be described thus: Inhibition of phenylephrine induced prostate cancer patient derived human Prostate gland strips contraction assessed as reduction in KCl-induced contraction at 30 uM by organ-bath analysis. The class given is functional, tissue-based. Put shortly:
as §2

A short description of series [13]: Cytotoxicity against human WPMY-1 cells assessed as cell survival rate at 1 uM incubated for 24 hrs by WST-8 assay. As to conditions: read-out: Survival. The class given is toxicity, cell-based. A digest of the protocol: as §3
For series [14], the species on record is Homo sapiens. The series is described as follows: Inhibition of noradrenaline induced prostate cancer patient derived human Prostate gland strips contraction assessed as reduction in KCl-induced contraction at 30 uM by organ-bath analysis. The class given is functional, tissue-based. A digest of the protocol: as §2
Series [15] concerns WPMY-1. The series is described as follows: Inhibition of actin filament organization in human WPMY-1 cells at 1 uM incubated for 24 hrs by FITC-coupled phalloidin staining based laser scanning microscopy. The class given is functional, cell-based. Put shortly: as §1
Series [16] is filed under the species Homo sapiens. The series can be described thus: Inhibition of endothelin-1 induced prostate cancer patient derived human Prostate gland strips contraction assessed as reduction in KCl-induced contraction at 30 uM by organ-bath analysis. It counts as functional, tissue-based. Put shortly:
as §2

Series [17] can be described thus: Effect on DISC1 knockdown-elicited synaptic changes in rat cortical neurons assessed as prevention of spine size reduction preincubated for 60 mins followed by APV WD solution addition and measured after 20 mins by immunofluorescence analysis. It counts as functional, cell-based. As to conditions: cortical neurone.
The species named for series [18] is Homo sapiens. The series can be described thus: Inhibition of endothelin-2 induced prostate cancer patient derived human Prostate gland strips contraction assessed as reduction in KCl-induced contraction at 30 uM by organ-bath analysis. It counts as functional, tissue-based. Put shortly: as §2
For series [19], the species on record is Homo sapiens. The series is described as follows: Inhibition of electric field stimulation induced prostate cancer patient derived human Prostate gland strips contraction assessed as reduction in KCl-induced contraction at 10 uM by organ-bath analysis. The class given is functional, tissue-based. Put shortly:
as §2

In series [20] the test system is WPMY-1. The series can be described thus: Inhibition of actin filament organization in human WPMY-1 cells assessed as degeneration of protrusions at 1 uM incubated for 24 hrs by FITC-coupled phalloidin staining based laser scanning microscopy. The class given is functional, cell-based. A digest of the protocol:
as §1

Series [21] can be described thus: Cytotoxicity against human WPMY-1 cells assessed as cell survival rate at 10 uM incubated for 48 to 72 hrs by WST-8 assay. It counts as toxicity, cell-based. As to conditions: time 48-72 hrs, read-out: Survival. A digest of the protocol:
as §3

The nature of series [22]: Cytotoxicity against human WPMY-1 cells assessed as cell survival rate at 1 uM incubated for 24 to 72 hrs by WST-8 assay. It counts as toxicity, cell-based. To be noted: time 24-72 hrs, read-out: Survival. A digest of the protocol:
as §3

Series [23] is filed under the species Homo sapiens. The series is described as follows: Inhibition of electric field stimulation induced prostate cancer patient derived human Prostate gland strips contraction assessed as reduction in KCl-induced contraction at 100 uM by organ-bath analysis. The class given is functional, tissue-based. Put shortly:
as §2

The species named for series [24] is Homo sapiens. The series can be described thus: Inhibition of noradrenaline induced prostate cancer patient derived human Prostate gland strips contraction assessed as reduction in KCl-induced contraction at 300 uM by organ-bath analysis. The class given is functional, tissue-based. Put shortly:
as §2

For series [25], the species on record is Homo sapiens. The series is described as follows: Inhibition of electric field stimulation induced prostate cancer patient derived human Prostate gland strips contraction assessed as reduction in KCl-induced contraction at 300 uM at 32 Hz frequency by organ-bath analysis. It counts as functional, tissue-based. Put shortly:
as §2

For series [26], the species on record is Homo sapiens. The series can be described thus: Inhibition of phenylephrine induced prostate cancer patient derived human Prostate gland strips contraction assessed as reduction in KCl-induced contraction at 300 uM by organ-bath analysis. It counts as functional, tissue-based. Put shortly:
as §2

Sequence of Serine/threonine-protein kinase PAK 2 (Q13177 whole entry): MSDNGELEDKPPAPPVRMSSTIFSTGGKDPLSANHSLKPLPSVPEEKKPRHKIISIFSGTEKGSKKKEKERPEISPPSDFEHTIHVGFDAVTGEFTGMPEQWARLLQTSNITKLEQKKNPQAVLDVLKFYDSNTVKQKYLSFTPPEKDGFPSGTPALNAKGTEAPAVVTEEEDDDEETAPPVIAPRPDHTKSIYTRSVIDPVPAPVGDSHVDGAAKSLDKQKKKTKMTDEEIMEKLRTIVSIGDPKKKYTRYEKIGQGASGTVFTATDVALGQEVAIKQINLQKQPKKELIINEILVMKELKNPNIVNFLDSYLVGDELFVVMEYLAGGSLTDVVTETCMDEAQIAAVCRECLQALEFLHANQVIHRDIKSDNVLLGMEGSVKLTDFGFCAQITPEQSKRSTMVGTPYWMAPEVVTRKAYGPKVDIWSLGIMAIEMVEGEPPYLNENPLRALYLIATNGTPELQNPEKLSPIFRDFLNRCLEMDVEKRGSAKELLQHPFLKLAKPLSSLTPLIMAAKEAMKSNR

For `CCn1c(=O)c(-c2ccc(Cl)cc2Cl)cc2cnc(Nc3ccc(N4CCNCC4)c(F)c3)nc21`, the IC50 in [1] and in series [5] was 10 nM throughout. Further, the Activity entry is “Dose-Dependent Effect” in series [2], 45% in [4] and “Tde” in series [7]. The inhibition entry in the series with WPMY-1 [3], in the series filed under Homo sapiens [9], in the series with WPMY-1 [15], in the series filed under Homo sapiens [16], in the series listed under Homo sapiens [18] and in the series on WPMY-1 [20] was “Active” in each case. The inhibition entry in the series filed under Homo sapiens [6], in the series filed under Homo sapiens [12], in the series listed under Homo sapiens [14] and in the series filed under Homo sapiens [19] was “inactive” in each case. Further, the inhibition entry in the series on WPMY-1 [8] is “Dose-Dependent Effect”. The “inhibition (INH)” value in series [10] came out at 100%. In [11], the viability at up to 10 µM stood at 1%. Moreover, in series [13], the viability at 24 h, 1 µM came out at 55%. Moreover, the EC50 (usually the concentration that produces a half-maximal response) in series [17] came to 500 nM.

In the case of `Oc1ccc2ccccc2c1SSc1c(O)ccc2ccccc12`, the Activity result is “Dose-Dependent Effect” in series [2], 41% in series [4] and “Tde” in series [7]. Moreover, the inhibition result in the series on WPMY-1 [3], in the series listed under Homo sapiens [25], in the series on WPMY-1 [15] and with WPMY-1 [20] was “Active” in each case. Besides, in the series with WPMY-1 [8], the inhibition result is “Dose-Dependent Effect”. Further, the viability at 10 µM in series [21] is 1%. Further, the “inhibition (INH)” value in [10] is listed as 100%. Also, the viability at 1 µM in series [22] was 55%. Besides, the inhibition result in the series filed under Homo sapiens [23], in the series filed under Homo sapiens [24] and in the series listed under Homo sapiens [26] was “inactive” in each case.

(Values after ChEMBL document CHEMBL5653625, “P21-Activated Kinase Inhibitors FRAX486 and IPA3: Inhibition of Prostate Stromal Cell Growth and Effects on Smooth Muscle Contraction in the Human Prostate” (PLoS One, 2016).)
